Measured values taken from ChEMBL document CHEMBL1122853, “New bicyclic antidepressant agent. Synthesis and activity of napactadine and related compounds” (J Med Chem, 1985).
Calls of active or inactive are those of the source. No cut-off for these calls is given here.

How the values were obtained:
Mus musculus [1] = assay: Effective dose required to prevent reserpine ptosis in mice, administered intraperitoneally.; assay type: functional, organism-based
Summary of the method: (§1)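 Male Swiss-Webster or Harlan ICR mice, five per dose. Drug in saline given po or ip per line. Reserpine 2.5 mg/kg ip 30 min later. Complete absence of ptosis at 45 min after reserpine scored as positive. ED50 by Litchfield-Wilcoxon or Horn method, with 95% confidence intervals.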

Mus musculus [2] = assay: Effective dose required to prevent reserpine ptosis in mice, administered orally(po); NA=Not active at 100 mg/kg; assay type: functional, organism-based; parameters: dose 100 mg/kg; summary of the method: as §1
Mus musculus [3] = assay: Effective dose required to prevent reserpine ptosis in mice, administered orally; NA=Not active at 100 mg/kg; assay type: functional, organism-based; parameters: dose 100 mg/kg; summary of the method: as §1
Mus musculus [4] = assay: Effective dose required to potentiate yohimbine hydrochloride induced lethality in mice, administered intraperitoneally; assay type: functional; conditions: ip
Summary of the method: (§2)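 Male Swiss-Webster or Swiss ND/4 mice, 20-24 g, randomized into groups of 10 and housed five per cage. Test drug in saline given ip, with a saline control group. Yohimbine hydrochloride 20 mg/kg sc was given 30 min later, and mice were then reaggregated.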

Mus musculus [5] = assay: (§3) Effective dose required to prevent reserpine ptosis in mice, administered intraperitoneally; assay type: functional; conditions: ip; summary of the method: as §1
[6] = Lethal dose in mouse i.p.; assay type: toxicity, organism-based; conditions: in vivo, ip
Summary of the method: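 Male Swiss-Webster albino mice, 20-24 g, in groups of five. Each group received one dose ip in saline (prepared 30 min before injection) at 10 mL/kg. Mice were held singly for about 5 h, then housed together with food and water. Deaths were counted at 1 and 24 h. LD50 by Litchfield-Wilcoxon.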

[7] = Therapeutic index after administered intraperitoneally in mouse; assay type: organism-based; conditions: in vivo, ip, read-out: Therapeutic index
Summary of the method: (§4)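 Index from mouse LD50 over reserpine-ptosis ED50 by the same route. […] Deaths recorded at 1 and 24 h; Litchfield-Wilcoxon calculation.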

Mus musculus [8] = assay: Effective dose required to prevent reserpine ptosis in mice, administered (po)orally; assay type: functional; summary of the method: as §1
Mus musculus [9] = assay: as §3; assay type: functional; conditions: ip; summary of the method: as §1; remark: listed apart in the source
Mus musculus [10] = assay: Compound (administered intraperitoneally) was tested for yohimbine lethality potentiation; assay type: functional; conditions: ip; summary of the method: as §2
[11] = Lethal dose in mouse p.o.; assay type: toxicity, organism-based; conditions: in vivo, po
[12] = Therapeutic index administered perorally in mouse; assay type: organism-based; conditions: in vivo, po, read-out: Therapeutic index; summary of the method: as §4
Mus musculus [13] = assay: Electrical shock aggression was evaluated in mice, administered intraperitoneally; NA means no aggression blockade at 46.4 mg/kg; assay type: functional, organism-based; parameters: dose 46.4 mg/kg
Summary of the method: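 Pairs of mice placed under an inverted 1000 cm3 beaker and shocked through the floor grid (3 mA, 3 Hz) for 2 min. Drug given ip 30 min before testing; scored all-or-none against a saline group. Fighting counted as inhibited when mean attacks fell 1.5 SD below the vehicle mean.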

Mus musculus [14] = assay: Effective dose required to prevent reserpine ptosis in mice administered intraperitoneally; assay type: functional; conditions: ip; summary of the method: as §1
Mus musculus [15] = assay: Effective dose required to prevent reserpine ptosis in mice, administered orally; assay type: functional; conditions: po; summary of the method: as §1
Mus musculus [16] = assay: Effective dose against yohimbine hydrochloride induced lethality in mice, administered intraperitoneally; assay type: functional; conditions: ip; summary of the method: as §2
Mus musculus [17] = assay: Effective dose required to prevent reserpine ptosis in mice, administered intraperitoneally; NA=Not active at 100 mg/kg; assay type: functional, organism-based; parameters: dose 100 mg/kg; summary of the method: as §1
Mus musculus [18] = assay: Effective dose required to prevent reserpine ptosis in mice administered intraperitoneally; NA=Not active; assay type: functional, organism-based; summary of the method: as §1
Mus musculus [19] = assay: Effective dose required to prevent reserpine ptosis in mice, administered orally(po); assay type: functional; summary of the method: as §1
Mus musculus [20] = assay: Effective dose required to prevent reserpine ptosis in mice, administered intraperitoneally; NA=Not active at 46 mg/Kg; assay type: functional, organism-based; summary of the method: as §1
Mus musculus [21] = assay: Effective dose required to prevent reserpine ptosis in mice administered (po)orally; NA=Not active; assay type: functional, organism-based; summary of the method: as §1
[22] = Therapeutic index administered intraperitoneally in mouse; assay type: organism-based; conditions: in vivo, ip, read-out: Therapeutic index; summary of the method: as §4
Mus musculus [23] = assay: Effective dose required to potentiate yohimbine hydrochloride induced lethality in mice, administered intraperitoneally; NA=Not active; assay type: functional, organism-based
Summary of the method: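 Male Swiss-Webster or Swiss ND/4 mice, 20-24 g, randomized into groups of 10 and aggregated five per cage. Test drug in saline given ip, with a saline control group. Yohimbine HCl (20 mg/kg, sc) injected 30 min later, then mice reaggregated.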

Mus musculus [24] = assay: Effective dose required to prevent reserpine ptosis in mice, administered orally (po); assay type: functional; summary of the method: as §1

In the case of CC/N=C(/Cc1c(Cl)ccc(Cl)c1Cl)NCC, the ED50 (Mus musculus [1]) is reported as “inactive”.

For COc1ccc2cc(CC(=N)N3CCC(c4ccccc4)CC3)ccc2c1, the ED50 (Mus musculus [2]) was “inactive”.

For Cc1ccc(C/N=C(/N)Cc2ccc3ccccc3c2)c(C)c1, the ED50 (Mus musculus [3]) was “inactive”.

For C/N=C(\NC)c1ccc(Cl)c(Cl)c1.Cl, the ED50 (Mus musculus [4]) was 2.4 mg/kg, the ED50 (Mus musculus [5]) was 9.3 mg/kg and the LD50 [6] was 60 mg/kg. The selectivity ratio [7] was 6, the ED50 (Mus musculus [8]) was 10.8 mg/kg and the ED50 (Mus musculus [9]) was 9.3 mg/kg. For the same compound, the ED50 (Mus musculus [10]) was 2.4 mg/kg, the LD50 [11] was 215 mg/kg and the selectivity ratio [12] was 20. For the same compound, the ED50 (Mus musculus [13]) was “inactive”.

In the case of C/N=C(/COc1ccccc1)NC.Cl, the ED50 (Mus musculus [4]) is reported as 2.2 mg/kg and the ED50 (Mus musculus [14]) is reported as 1.1 mg/kg.

With CC/N=C(/Cc1ccc2ccccc2c1Cl)NCC.Cl the ED50 (Mus musculus [15]) was 41 mg/kg, the ED50 (Mus musculus [16]) was 41 mg/kg and the ED50 (Mus musculus [17]) was “inactive”.

With CCC/N=C(/COc1ccccc1)NCCC the ED50 (Mus musculus [18]) was “inactive”.

With Cl.N=C(Cc1ccc2ccccc2c1Cl)N1CCC(O)(c2ccc(Cl)cc2)CC1 the ED50 (Mus musculus [19]) was 10.8 mg/kg.

In the case of CC/N=C(/Cc1cc(Cl)c(Cl)cc1Cl)NCC, the ED50 (Mus musculus [20]) is reported as “inactive”.

For CC/N=C(/Cc1ccc(F)cc1)NCC, the ED50 (Mus musculus [1]) was “inactive”.

In the case of COc1ccc(CC/N=C(/N)Cc2ccc3ccccc3c2)cc1OC, the ED50 (Mus musculus [2]) is reported as “inactive”.

Cl.N=C(Cc1ccc2ccccc2c1Cl)N1CCN(c2cccc(Cl)c2)CC1 showed an ED50 (Mus musculus [19]) of 16.2 mg/kg.

With C/N=C(/Cc1c(O)ccc2ccccc12)NC the ED50 (Mus musculus [21]) was “inactive”.

For C/N=C(/Cc1ccc([N+](=O)[O-])cc1)NC.Cl, the ED50 (Mus musculus [4]) was 20 mg/kg, the ED50 (Mus musculus [5]) was 3.2 mg/kg and the selectivity ratio [22] was 67. It also gave an LD50 [6] of 215 mg/kg, an ED50 (Mus musculus [8]) of 3.2 mg/kg and an LD50 [11] of 681 mg/kg. The selectivity ratio [12] was 213 and the ED50 (Mus musculus [13]) was “inactive”.

CC/N=C(/Cc1ccc2ccccc2c1)NCC.Cl gave an ED50 (Mus musculus [4]) of 19.6 mg/kg, an ED50 (Mus musculus [5]) of 19.6 mg/kg and an ED50 (Mus musculus [19]) of 31 mg/kg.

CC/N=C(/Cc1ccc(Br)cc1)NCC.Cl showed an ED50 (Mus musculus [4]) of 2.7 mg/kg and an ED50 (Mus musculus [5]) of 2.8 mg/kg.

Work on C/N=C(\NC)C(c1ccc(Cl)cc1)c1ccc(Cl)cc1.Cl yielded an ED50 (Mus musculus [5]) of 2.4 mg/kg and an ED50 (Mus musculus [16]) of 27.2 mg/kg.

For C/N=C(/Cc1ccc2cc(OC)ccc2c1)NC.Cl, the ED50 (Mus musculus [23]) was “inactive”, the ED50 (Mus musculus [5]) was 19 mg/kg and the ED50 (Mus musculus [15]) was 23.7 mg/kg.

With C/N=C(/Cc1ccc(OC)c(OC)c1)NC the ED50 (Mus musculus [1]) was “inactive”.

Work on CC/N=C(/COc1ccc(Cl)c(Cl)c1)NCC.Cl yielded an ED50 (Mus musculus [4]) of 3.5 mg/kg and an ED50 (Mus musculus [5]) of 3.3 mg/kg.

Work on Cl.N=C(Cc1ccc2ccccc2c1Cl)N1CCCC1 yielded an ED50 (Mus musculus [15]) of 2.9 mg/kg.

With C/N=C(/Cc1ccc(-c2ccccc2)cc1)NC the ED50 (Mus musculus [1]) was “inactive”.

With CC(C)/N=C(/N)Cc1ccc2ccccc2c1 the ED50 (Mus musculus [2]) was “inactive”.

With CC(C)/N=C(/Cc1ccc2ccccc2c1)NC(C)C the ED50 (Mus musculus [3]) was “inactive” and the ED50 (Mus musculus [17]) was “inactive”.

In the case of COc1ccc2cc(CC(=N)N3CCCC3)ccc2c1, the ED50 (Mus musculus [2]) is reported as “inactive”.

For CC/N=C(/COc1cc(Cl)c(Cl)cc1Cl)NCC, the ED50 (Mus musculus [1]) was “inactive”.

C/N=C(\NC)c1ccc(Cl)cc1.Cl showed an ED50 (Mus musculus [4]) of 6 mg/kg, an ED50 (Mus musculus [5]) of 6.8 mg/kg and a selectivity ratio [22] of 16. It also gave an LD50 [6] of 108 mg/kg, an LD50 [11] of 200 mg/kg and a selectivity ratio [12] of 32. It also gave an ED50 (Mus musculus [24]) of 6.2 mg/kg.

For C/N=C(/Cc1ccc(C)cc1)NC, the ED50 (Mus musculus [1]) was “inactive”.

Work on Cl.Cl.N=C(Cc1ccc2ccccc2c1Cl)NCCCN1CCOCC1 yielded an ED50 (Mus musculus [19]) of 3.2 mg/kg.

With CC/N=C(/Cc1cccc(C(F)(F)F)c1)NCC.Cl the ED50 (Mus musculus [4]) was 12.8 mg/kg and the ED50 (Mus musculus [5]) was 5.1 mg/kg.

In the case of COc1ccccc1N1CCN(C(=N)Cc2ccc3ccccc3c2)CC1, the ED50 (Mus musculus [2]) is reported as “inactive”.

For C/N=C(/Cc1ccc2ccccc2c1O)NC.Cl, the ED50 (Mus musculus [8]) was 26.1 mg/kg.

With CC/N=C(/Cc1c(Cl)cccc1Cl)NCC the ED50 (Mus musculus [1]) was “inactive”.

Work on CN1CCN(C(=N)Cc2ccc3ccccc3c2)CC1.Cl yielded an ED50 (Mus musculus [8]) of 14.7 mg/kg.
